Screens: PubChem BioAssay, several laboratories
Hits are enriched below; roughly 1.3% of the tested compounds scored in any of these assays.
VLA-4 inh: inhibition in a human VLA-4 binding assay; P13612; VLA-4 expressing cells, ligand binding flow cytometry; inhibition, % (about 7 µM as worked out from the volumes in the protocol); 0.2% of 330,000 active; in the data active = inhibition above about 50%
GASC-1 inh: human JMJD2C demethylase inhibition; AID 2099; inhibition, % at 2.35 µM; 0.069% of 330,000 active; GST-JMJD2C(1-420) H3K9me3 demethylation, DELFIA europium; Q9H3R0;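 active = more than half of a compound's replicate wells show inhibition beyond 50%, single wells judged on their own value; inconclusive = some, but no more than half, of replicates pass 50% inhibition; inactive = no replicate passes 50% inhibition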;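 note: signal counts dimethyl H3K9 product captured on neutravidin plate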
Target sequence (Q9H3R0 1-420 limits assumed): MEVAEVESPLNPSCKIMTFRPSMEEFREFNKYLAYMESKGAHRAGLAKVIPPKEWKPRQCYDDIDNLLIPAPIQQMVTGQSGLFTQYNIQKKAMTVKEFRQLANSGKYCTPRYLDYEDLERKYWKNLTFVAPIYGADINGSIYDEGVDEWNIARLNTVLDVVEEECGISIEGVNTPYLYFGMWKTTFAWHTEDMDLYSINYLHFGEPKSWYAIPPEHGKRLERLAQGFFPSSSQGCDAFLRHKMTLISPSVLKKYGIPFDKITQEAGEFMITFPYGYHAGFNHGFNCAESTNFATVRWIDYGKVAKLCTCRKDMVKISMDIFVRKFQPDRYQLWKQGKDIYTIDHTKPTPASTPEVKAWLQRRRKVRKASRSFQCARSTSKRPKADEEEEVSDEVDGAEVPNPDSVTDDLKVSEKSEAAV
procasp3 activ: activators of human procaspase-3. P42574. recombinant procaspase-3 D3A, Ac-DEVD-pNA absorbance 405 nm. activation, % at 8.5 µM. 0.11% of 330,000 active. AID 463141;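 active = activation above the mean of all tested compounds plus 3 SD, cut at about 21% in these data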
Target sequence (P42574 whole entry D9A/D28A/D175A): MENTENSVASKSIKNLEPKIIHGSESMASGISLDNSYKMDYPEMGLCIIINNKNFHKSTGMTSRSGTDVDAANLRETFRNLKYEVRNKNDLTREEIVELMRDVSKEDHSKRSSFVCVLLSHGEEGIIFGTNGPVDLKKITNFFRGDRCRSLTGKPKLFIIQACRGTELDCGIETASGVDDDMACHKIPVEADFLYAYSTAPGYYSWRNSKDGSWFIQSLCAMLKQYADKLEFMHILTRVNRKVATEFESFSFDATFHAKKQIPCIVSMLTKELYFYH
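Test system: Procaspase-3 D3A mutant; medium: Zinc-free HEPES/NaCl buffer with 0.01% Triton X-100 at pH 7.4; reagent: DEVD-pNA substrate; doses: one concentration, 8.5 µM nominal, 0.8% DMSO; times: 1 h preincubation plus 2 h reaction at 25 °C; signal: Epi-absorbance at 405 nm of released p-nitroaniline, 0 and 120 min; replicates: singlicate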
GRK2 inh: blocks RNA aptamer binding to human GRK2. 0.59% of 330,000 active. bead flow cytometry, FAM-aptamer displacement from GRK2. inhibition of aptamer binding, % at 10 µM;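 active = inhibition of aptamer binding above 40%, roughly 3 SD of noise, on plates passing a quality check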;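 note: median bead fluorescence of bound FAM aptamer so fluorescent compounds give negative values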
procasp7 counter: counter-screen for procaspase-3 activators: activators of human procaspase-7; activation, % at 8.5 µM; recombinant procaspase-7, Ac-DEVD-pNA absorbance 405 nm; D23A/D198A/D206A triple mutant, cannot self-cleave; scale: DMSO 0, 5 µM enzyme 100; 0.093% of 330,000 active; P55210;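 active = percent activation above the screen-wide mean plus 3 SD, cut at about 25% in these data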
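Assay system: Uncleavable procaspase-7 mutant enzyme | Input: 2 µM procaspase-7 mutant as dispensed | Timing: 1 h compound preincubation, 2 h substrate cleavage, 25 °C | Repeats: One well per compound | Control set: DMSO wells as 0%, DMSO with 5 µM added PC-7 as 100% | Technique: Epi-absorbance of released pNA at 405 nm, two timepoints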
Hep lipid drop: hepatic lipid droplet formation modulation; AML12 mouse hepatocytes, oleate lipid droplets, BODIPY imaging; AID 1656; inhibition, % at 6.5 µM; 0.4% of 240,000 active;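 active = lipid droplet intensity inhibited by at least 50%, with more than 500 cells counted; inconclusive = wells with under 300 cells, treated as cytotoxic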
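System: AML12 hepatocytes (mouse). Probe or stimulus: oleic acid at 100 µM to induce lipid droplet formation. Times: overnight treatment with compound plus oleate. Detection: Image-based BODIPY and DAPI two-channel analysis. Evaluation: percent inhibition of filter-corrected integrated lipid droplet intensity per well.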
VLA-4 allo CP: human VLA-4 allosteric modulation in cherry picked compounds. shares compounds with VLA-4 inh. 2% of 1,300 active. AID 2813. inhibition, % at 6.7 µM. U937 cells, HUTS-21 LIBS mAb binding, flow cytometry; LDV ligand present at threefold Kd; in the data active = inhibition above about 40%
Numbers stand for hits; . = inactive; ? = inconclusive; / = not tested or not shown.

SMILES	VLA-4 inh	GASC-1 inh	procasp3 activ	GRK2 inh	procasp7 counter	Hep lipid drop	VLA-4 allo CP
O=C(CCNC(=O)c1ccccc1)Nc1ccc(F)c(Cl)c1	54	.	.	.	.	.	.
COc1ccc(NC(=O)NNC(=O)c2ccc(-c3ccccc3)cc2)cc1	.	.	.	.	.	.	/
CCOc1ccc(C(=O)Nc2cc(NC(=O)c3ccc(OCC)c(Cl)c3)cc(C(=O)O)c2)cc1Cl	/	.	/	/	/	.	/
NS(=O)(=O)c1cccc(NC(=O)Nc2ccccc2)c1	.	.	.	.	.	.	.
N=c1sccn1CC(=O)NCCc1ccc(Cl)cc1Cl	95	.	.	.	.	.	.
COc1ccc(C2N(c3ccccn3)C(=O)C3CCCN32)c(OC)c1 (stereo unspecified)	.	.	.	.	.	/	/
Cc1ccc(OCC(=O)N2CCN(c3nnc(-c4ccc(C)cc4)c4ccccc34)CC2)cc1	.	.	.	.	.	.	/
O=C(COC(=O)c1ccccc1Cl)NC1CCCCCC1	.	.	.	.	.	/	.
O=C(O)c1cccc(NS(=O)(=O)c2cccc3cccnc23)c1	50	.	.	.	.	/	.
Cc1noc(C)c1CSCC(=O)Nc1nc2ccc(S(C)(=O)=O)cc2s1	50.2	.	.	.	.	/	.
CC(=O)c1cc2c(ccc3ccccc32)oc1=O	.	.	/	.	/	.	/
CC1CCCCC1NC(=O)C1CCC(CNS(=O)(=O)c2ccccc2)CC1 (stereo unspecified)	.	.	.	.	.	.	/
CCc1cc2c(=O)n(Cc3ccccc3)c(SC3CCOC3=O)nc2s1 (stereo unspecified)	.	.	.	.	.	.	/
CCc1nc2ccccc2c(C(=O)OCc2nc3ccccc3c(=O)[nH]2)c1C	.	.	.	.	.	/	/
Cc1ccc(-n2nc3cc(C)c(N)cc3n2)cc1	.	.	.	.	.	.	/
Nc1[nH]ncc1N=Nc1ccc(Cl)cc1	.	.	.	.	.	.	/
COC(=O)c1ccc(CSc2ccc3nnc(-c4ccccn4)n3n2)o1	54	.	.	.	.	.	.
COc1ccc(NS(=O)(=O)c2ccc(C)c(C(=O)N(C)Cc3ccc(C)cc3)c2)cc1	.	.	.	.	.	/	/
O=C(/C=C/c1cccs1)N1CCC2(CC1)Oc1ccc(Cl)cc1C(=O)C21CC(c2cccnc2)=NO1 (stereo unspecified)	.	.	.	.	.	.	/
C[C@H](Cc1ccccc1)Nc1ncnc2c1ncn2[C@@H]1O[C@H](CO)[C@@H](O)[C@H]1O	59.0	/	.	.	.	/	.
Cc1cc(C)c(S(=O)(=O)NCc2csc(C)n2)c(C)c1	.	.	/	.	/	.	/
CCc1nnc(NC(=O)CCS(=O)(=O)Cc2ccccc2)s1	.	.	.	.	.	.	/
CC(=O)c1c(C)[nH]c(C(=O)CSc2nnc(C3CCCCC3)n2N)c1C	52	.	.	.	.	.	.
C=CCn1cnc2c(nnn2-c2ccc(Cl)cc2)c1=O	.	.	.	.	.	.	/
CCO[C@@H]1OC(C(=O)Nc2ccccc2)=C[C@H](C)[C@H]1CCCO	.	.	.	.	.	/	.
SMILES	VLA-4 inh	GASC-1 inh	procasp3 activ	GRK2 inh	procasp7 counter	Hep lipid drop	VLA-4 allo CP
O=C(c1ccncc1)N1CCN(S(=O)(=O)c2cccc(Cl)c2)CC1	.	.	.	.	.	/	/
O=C(Nn1c(-c2ccncc2)nc2ccccc2c1=O)c1ccccc1Br	.	.	.	.	.	.	/
Cc1cc(C)cc(OCC(=O)OCC(=O)Nc2cc(S(=O)(=O)N3CCOCC3)ccc2Cl)c1	.	.	.	.	.	/	/
Cc1cccc(NC(=O)CCS(=O)(=O)c2ccccc2)c1	.	.	.	.	.	.	/
CC(Cc1ccccc1)Nc1ncnc2c1ncn2C1OC(CO)C(O)C1O (stereo unspecified)	.	.	.	.	.	/	/
Cn1nc(C(=O)NNC(=O)c2ccc(Cl)c(S(N)(=O)=O)c2)c2ccccc2c1=O	.	.	.	.	.	/	/
CN(C)S(=O)(=O)c1cccc(NC(=O)c2cc(-c3cccs3)nn2-c2ccccc2)c1	.	.	.	.	.	.	.
CCCCc1ccc(NC(=S)NCCc2ccc(F)cc2)cc1	.	.	.	.	.	.	.
S=c1nc(-c2csc3c2CCCC3)[nH][nH]1	.	.	.	.	.	.	/
Nc1ccn([C@@H]2O[C@H](CO)[C@@H](O)[C@@H]2O)c(=O)n1	53.3	.	.	.	.	.	.
O=C(NCc1ccccc1F)C1CCN(C(=O)c2sccc2-n2cccc2)CC1	111	.	.	.	.	.	.
CCOC(=O)c1c(C)[nH]c(C)c1S(=O)(=O)N1CCCCC1	.	.	.	.	.	.	/
O=C(CN(CC1CCCO1)C(=O)c1nsc(Cl)c1Cl)NC1CCCC1 (stereo unspecified)	57	.	.	.	.	.	.
COc1ccc2c(-c3ccc(OCCN4CCOCC4)cc3)c(-c3ccccc3OC)sc2c1	/	/	.	.	.	/	.
CCN(CC(=O)NCc1cccs1)C(=O)c1ccc(-c2cccc(C(F)(F)F)c2)o1	53.3	.	.	.	.	/	.
CC(=O)c1cccc(NC(=O)CSc2nc(=O)n(CCN3CCOCC3)c3c2CCCC3)c1	.	.	.	.	.	/	/
O=C(Nc1ccc(Cl)c(Cl)c1)OCc1cnc(Cl)s1	.	.	.	.	.	/	.
CC1CCCC(C)N1C(=O)COC(=O)CNC(=O)c1ccc(Cl)cc1Cl (stereo unspecified)	.	.	.	.	.	/	/
Cc1ccc(C(=O)CC2(O)C(=O)Nc3ccccc32)s1 (stereo unspecified)	57.9	.	.	.	.	/	.
CCOC(=O)C(CC)(CC)C(=O)/C=C/c1ccc(Br)cc1	90	.	.	.	.	/	.
Fc1ccc(CCNC(=S)Nc2ccc(F)cc2)cc1	.	.	.	.	.	.	/
Cc1ccc(-c2cc(C(=O)N3CCN(C4CCS(=O)(=O)C4)CC3)c3ccccc3n2)cc1 (stereo unspecified)	.	.	.	.	.	/	.
